Laboratory results from PMC9359405 (International Journal of Nanomedicine, 2022).

What was measured:
Type in all cases: in vivo, Wistar rats
MRP1 = experiment: Immunohistochemistry of efflux proteins in brain tissue; conditions: intranasal 1.25 mg/kg, 14 days, score 0-12
[1] = Pharmacokinetics in blood and vital organs; conditions: for CL/F: gavage; for AUC(0-t) / Cmax / MRT last / Tmax / half-life: male, Wistar, rat, po
Procedure, shortened: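 Male Wistar rats (200±20 g) received the test compound as an aqueous solution by gavage. Five rats were sampled at each of 11 times from 5 min to 24 h, and blood and organs were collected and weighed. Tissue homogenates (1% perchloric acid) and plasma (6% perchloric acid) were deproteinized, extracted into ethyl acetate at pH 11.8, and analysed by HPLC at 308 nm. Mean±SD, n=5.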

P-gp = experiment: Immunohistochemistry of efflux proteins in brain tissue; conditions: intranasal 1.25 mg/kg, 14 days, score 0-12
BCRP = experiment: as above; conditions: intranasal 1.25 mg/kg, 14 days, score 0-12
[2] = nasal NEs vs gavage HupA aqueous solution

## C/C=C1\[C@H]2C=C(C)C[C@]1(N)c1ccc(=O)[nH]c1C2 [HupA Solution, huperzine A]
MRP1
  MRP1 protein expression (immunoreactive score): higher in the HupA aqueous solution group than in the blank control group
[1]; Brain
  CL/F: 42.63 ± 7.93 mL·h
[1]; Heart
  CL/F: 7.26 ± 0.05 mL·h
[1]; Kidney
  CL/F: 0.91 ± 0.02 mL·h
[1]; Liver
  CL/F: 2.88 ± 0.15 mL·h
[1]; Lung
  CL/F: 4.03 ± 0.09 mL·h
[1]; Plasma
  CL/F: 9.88 ± 0.89 mL·h
[1]; Spleen
  CL/F: 2.45 ± 0.03 mL·h
[1]; brain
  AUC(0-t): 28.6 ± 5.72 ng·h/mL
  Cmax: 15 ± 4.25 ng/mL
  MRT last: 1.49 ± 0.12 h
  Tmax: 0.5 h
  half-life: 1.27 ± 0.16 h
[1]; heart
  AUC(0-t): 163 ± 5.85 ng·h/mL
  Cmax: 163 ± 7.33 ng/mL
  MRT last: 1.6 ± 0.05 h
  Tmax: 0.5 h
  half-life: 2.21 ± 0.68 h
[1]; kidney
  AUC(0-t): 1350 ± 33.3 ng·h/mL
  Cmax: 567 ± 40.6 ng/mL
  MRT last: 2.78 ± 0.05 h
  Tmax: 1 h
  half-life: 2.1 ± 0.1 h
[1]; liver
  AUC(0-t): 424 ± 22.9 ng·h/mL
  Cmax: 256 ± 8.27 ng/mL
  MRT last: 1.95 ± 0.04 h
  Tmax: 0.5 h
[1]; lung
  AUC(0-t): 288 ± 13 ng·h/mL
  Cmax: 173 ± 14.1 ng/mL
  MRT last: 2.28 ± 0.06 h
  Tmax: 1 h
  half-life: 2.49 ± 0.13 h
[1]; plasma
  AUC(0-t): 119 ± 10.1 ng·h/mL
  Cmax: 109 ± 8.99 ng/mL
  MRT last: 1.31 ± 0.12 h
  Tmax: 0.5 h
  half-life: 1.77 ± 0.83 h
[1]; spleen
  AUC(0-t): 485 ± 5.11 ng·h/mL
  Cmax: 195 ± 4.58 ng/mL
  MRT last: 2.03 ± 0.06 h
  Tmax: 1 h
[1]; [2]
  Concentration (C) of the drug in brain tissue at the same time point (order): CLf-HupA-NE>CHupA-NE>CHupA aqueous solution
  Duration of action in the brain (T) (order): TLf-HupA-NE>THupA-NE>THupA aqueous solution
P-gp
  P-gp protein expression (immunoreactive score): higher in the HupA aqueous solution group than in the blank control group
BCRP
  BCRP protein expression (immunoreactive score): higher in the HupA aqueous solution group than in the blank control group
